# Measurements taken from ChEMBL document CHEMBL1122246, “Analgesic narcotic antagonists. 15. Potent narcotic agonist 7 beta-(arylalkyl)-4,5 alpha-epoxymorphinans” (1983).
# Tested on: Mus musculus
# Assay: Narcotic agonist activity using acetic acid induced writhing in the mouse upon subcutaneous administration
# Assay type: functional
# Settings: not given
# How it was run: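 Mouse acetic acid writhing test with subcutaneous dosing. Salt forms were given in distilled water; free bases were dissolved by adding 1 N HCl and then diluted.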
row,Structure (SMILES),ED50
1,COc1ccc2c3c1O[C@H]1[C@H]4OC[C@@]4(C(O)c4ccccc4)CC4[C@@H](C2)N(C)CC[C@@]341 (stereo partly specified),11.9 µM/kg

# Same assay, conditions: Mus musculus, sc; read-out: ED50
row,Structure (SMILES),ED50
1,COc1ccc2c3c1OC1[C@H](O)[C@](CO)(CCCCc4ccccc4)CC4C(C2)N(CC2CCC2)CCC341 (stereo partly specified),0.52 µmol/kg
2,CN1CCC23c4c5ccc(O)c4OC2[C@H](O)[C@](CO)(CCc2ccccc2)CC3C1C5 (stereo partly specified),0.004 µmol/kg
3,COc1ccc2c3c1OC1[C@H](O)[C@@](C=CCCCc4ccccc4)(CO)CC4C(C2)N(C)CCC341 (stereo partly specified),4 µmol/kg
4,Oc1ccc2c3c1OC1[C@H]4OC[C@@]4(CCCCc4ccccc4)CC4C(C2)N(CC2CC2)CCC341 (stereo partly specified),0.015 µmol/kg
5,CN1CCC23c4c5ccc(O)c4OC2[C@H]2OC[C@@]2(CCc2ccccc2)CC3C1C5 (stereo partly specified),0.048 µmol/kg
6,COc1ccc2c3c1OC1[C@H](O)[C@](CO)(CCCCCc4ccccc4)CC4C(C2)N(CC2CC2)CCC341 (stereo partly specified),0.4 µmol/kg
7,CN1CCC23c4c5ccc(O)c4OC2[C@H](O)[C@](CO)(CCCCCCc2ccccc2)CC3C1C5 (stereo partly specified),> 19 µmol/kg
8,COc1ccc2c3c1OC1C(=O)[C@](C)(CCCCc4ccccc4)CC4C(C2)N(CC2CCC2)CCC314 (stereo partly specified),5.6 µmol/kg
9,OC[C@@]1(CCCCc2ccccc2)CC2C3Cc4ccc(O)c5c4C2(CCN3CC2CC2)C(O5)[C@@H]1O (stereo partly specified),11 µmol/kg
10,COc1ccc2c3c1OC1[C@H]4OC[C@@]4(CCCCc4ccccc4)CC4C(C2)N(C)CCC341 (stereo partly specified),0.005 µmol/kg
11,COc1ccc2c3c1OC1[C@H](O)[C@](CO)(CCCCCc4ccccc4)CC4C(C2)N(C)CCC341 (stereo partly specified),2.3 µmol/kg
12,COc1ccc2c3c1OC1[C@H]4OC[C@@]4(CCCCCc4ccccc4)CC4C(C2)N(C)CCC341 (stereo partly specified),1.3 µmol/kg
13,COc1ccc2c3c1OC1[C@H](O)[C@](CO)(CCCc4ccccc4)CC4C(C2)N(C)CCC341 (stereo partly specified),0.39 µmol/kg
14,OC[C@@]1(CCCc2ccccc2)CC2C3Cc4ccc(O)c5c4C2(CCN3CC2CCC2)C(O5)[C@@H]1O (stereo partly specified),0.57 µmol/kg
15,"Oc1ccc2c3c1OC1C4OC[C@@]4(CCCCc4ccccc4)CC4C(C2)N(CC2CCC2)CCC341 (single isomer, unassigned)",0.05 µmol/kg
16,CN1CCC23c4c5ccc(O)c4OC2[C@H]2OC[C@@]2(CCCCCc2ccccc2)CC3C1C5 (stereo partly specified),0.028 µmol/kg
17,C=C[C@]1(CO)CC2C3Cc4ccc(OC)c5c4C2(CCN3C)C(O5)[C@@H]1O (stereo partly specified),> 28 µmol/kg
18,CCCC[C@]1(CO)CC2C3Cc4ccc(O)c5c4C2(CCN3C)C(O5)[C@@H]1O (stereo partly specified),0.56 µmol/kg
19,COc1ccc2c3c1OC1[C@H](O)[C@](CO)(CCc4ccccc4)CC4C(C2)N(CC2CCC2)CCC341 (stereo partly specified),0.7 µmol/kg
20,COc1ccc2c3c1OC1C(=O)[C@](C)(CCc4ccccc4)CC4C(C2)N(CC2CCC2)CCC314 (stereo partly specified),0.19 µmol/kg
21,COc1ccc2c3c1OC1[C@H](O)[C@@](/C=C/Cc4ccccc4)(CO)CC4C(C2)N(C)CCC341 (stereo partly specified),1.1 µmol/kg
22,COc1ccc2c3c1OC1[C@H]4OC[C@@]4(CCCCc4ccccc4)CC4C(C2)N(CC2CCC2)CCC341 (stereo partly specified),2.8 µmol/kg

row,Structure (SMILES),ED50
1,COc1ccc2c3c1OC1[C@H](O)[C@](CO)(CCc4ccccc4)CC4C(C2)N(C)CCC341 (stereo partly specified),0.028 µmol/kg
2,COc1ccc2c3c1OC1[C@H](O)[C@](CO)(CCCCc4ccccc4)CC4C(C2)N(C)CCC341 (stereo partly specified),0.014 µmol/kg
3,"COc1ccc2c3c1OC1C4OC[C@@]4(CCc4ccccc4)CC4C(C2)N(CC2CC2)CCC341 (single isomer, unassigned)",0.57 µmol/kg
4,COc1ccc2c3c1OC1[C@@H](O)[C@](C)(CCCCc4ccccc4)CC4C(C2)N(CC2CCC2)CCC341 (stereo partly specified),11.3 µmol/kg
5,COc1ccc2c3c1OC1[C@H](O)[C@](CO)(CCCc4ccccc4)CC4C(C2)N(CC2CC2)CCC341 (stereo partly specified),0.13 µmol/kg
6,Oc1ccc2c3c1OC1[C@H]4OC[C@@]4(CCCc4ccccc4)CC4C(C2)N(CC2CCC2)CCC341 (stereo partly specified),0.06 µmol/kg
7,COc1ccc2c3c1OC1[C@H](O)[C@](CO)(CCc4ccccc4)CC4C(C2)N(CC2CC2)CCC341 (stereo partly specified),0.61 µmol/kg
8,C[C@@]1(CCc2ccccc2)CC2C3Cc4ccc(O)c5c4C2(CCN3CC2CCC2)C(O5)C1=O (stereo partly specified),0.04 µmol/kg
9,COc1ccc2c3c1OC1[C@H](O)[C@@](/C=C/CCCCc4ccccc4)(CO)CC4C(C2)N(C)CCC341 (stereo partly specified),13.9 µmol/kg
10,OC[C@@]1(CCc2ccccc2)CC2C3Cc4ccc(O)c5c4C2(CCN3CC2CC2)C(O5)[C@@H]1O (stereo partly specified),0.95 µmol/kg
11,COc1ccc2c3c1OC1[C@@H](O)[C@](C)(CCCCc4ccccc4)CC4C(C2)N(CC2CC2)CCC341 (stereo partly specified),0.5 µmol/kg
12,CN1CCC23c4c5ccc(O)c4OC2[C@H]2OC[C@@]2(CCCCc2ccccc2)CC3C1C5 (stereo partly specified),0.024 µmol/kg
13,OC[C@@]1(CCCCc2ccccc2)CC2C3Cc4ccc(O)c5c4C2(CCN3CC2CCC2)C(O5)[C@@H]1O (stereo partly specified),21.3 µmol/kg
14,CN1CCC23c4c5ccc(O)c4OC2[C@H]2OC[C@@]2(CCCc2ccccc2)CC3C1C5 (stereo partly specified),0.019 µmol/kg
15,C[C@@]1(CCCCc2ccccc2)CC2C3Cc4ccc(O)c5c4C2(CCN3CC2CCC2)C(O5)C1=O (stereo partly specified),0.17 µmol/kg
16,CC[C@]1(CO)CC2C3Cc4ccc(OC)c5c4C2(CCN3C)C(O5)[C@@H]1O (stereo partly specified),2.7 µmol/kg
17,C[C@@]1(CCCCc2ccccc2)CC2C3Cc4ccc(O)c5c4C2(CCN3CC2CC2)C(O5)C1=O (stereo partly specified),0.11 µmol/kg
18,OC[C@@]1(CCCCCc2ccccc2)CC2C3Cc4ccc(O)c5c4C2(CCN3CC2CC2)C(O5)[C@@H]1O (stereo partly specified),> 19 µmol/kg
19,COc1ccc2c3c1O[C@H]1[C@H](O)[C@](CO)(C(O)c4ccccc4)CC4[C@@H](C2)N(C)CC[C@@]341 (stereo partly specified),2.3 µmol/kg
20,CCCC[C@]1(CO)CC2C3Cc4ccc(OC)c5c4C2(CCN3C)C(O5)[C@@H]1O (stereo partly specified),13.7 µmol/kg
21,COc1ccc2c3c1OC1[C@H]4OC[C@@]4(CCc4ccccc4)CC4C(C2)N(C)CCC341 (stereo partly specified),0.9 µmol/kg
22,OC[C@@]1(CCCc2ccccc2)CC2C3Cc4ccc(O)c5c4C2(CCN3CC2CC2)C(O5)[C@@H]1O (stereo partly specified),0.47 µmol/kg

row,Structure (SMILES),ED50
1,OC[C@@]1(CCc2ccccc2)CC2C3Cc4ccc(O)c5c4C2(CCN3CC2CCC2)C(O5)[C@@H]1O (stereo partly specified),2.5 µmol/kg
2,"Oc1ccc2c3c1OC1C4OC[C@@]4(CCc4ccccc4)CC4C(C2)N(CC2CC2)CCC341 (single isomer, unassigned)",0.04 µmol/kg
3,CN1CCC23c4c5ccc(O)c4OC2[C@H](O)[C@](CO)(CCCCc2ccccc2)CC3C1C5 (stereo partly specified),0.003 µmol/kg
4,CN1CCC23c4c5ccc(O)c4OC2[C@H](O)[C@](CO)(CCCCCc2ccccc2)CC3C1C5 (stereo partly specified),12 µmol/kg
5,COc1ccc2c3c1OC1C(=O)[C@](C)(CCCCc4ccccc4)CC4C(C2)N(CC2CC2)CCC314 (stereo partly specified),2 µmol/kg
6,"Oc1ccc2c3c1OC1C4OC[C@@]4(CCc4ccccc4)CC4C(C2)N(CC2CCC2)CCC341 (single isomer, unassigned)",0.39 µmol/kg
7,COc1ccc2c3c1OC1[C@H]4OC[C@@]4(CCCCc4ccccc4)CC4C(C2)N(CC2CC2)CCC341 (stereo partly specified),0.61 µmol/kg
8,COc1ccc2c3c1OC1[C@H]4OC[C@@]4(CCCc4ccccc4)CC4C(C2)N(C)CCC341 (stereo partly specified),0.046 µmol/kg
9,"Oc1ccc2c3c1OC1C4OC[C@@]4(CCCc4ccccc4)CC4C(C2)N(CC2CC2)CCC341 (single isomer, unassigned)",0.003 µmol/kg
10,CN1CCC23c4c5ccc(O)c4OC2[C@H](O)[C@](CO)(CCCc2ccccc2)CC3C1C5 (stereo partly specified),0.85 µmol/kg
11,COc1ccc2c3c1O[C@H]1[C@@H](O)C=C[C@H]4[C@@H](C2)N(C)CC[C@@]341 [CODEINE],10.3 µmol/kg
12,COc1ccc2c3c1OC1[C@H]4OC[C@@]4(CCCc4ccccc4)CC4C(C2)N(CC2CCC2)CCC341 (stereo partly specified),4.4 µmol/kg
13,COc1ccc2c3c1OC1[C@H](O)[C@](CO)(CCCCCCc4ccccc4)CC4C(C2)N(C)CCC341 (stereo partly specified),4.5 µmol/kg
14,COc1ccc2c3c1OC1[C@@H](O)[C@](C)(CCc4ccccc4)CC4C(C2)N(CC2CCC2)CCC341 (stereo partly specified),1 µmol/kg
15,COc1ccc2c3c1OC1[C@H](O)[C@](CO)(CCCc4ccccc4)CC4C(C2)N(CC2CCC2)CCC341 (stereo partly specified),0.04 µmol/kg
16,COc1ccc2c3c1OC1[C@H](O)[C@](CO)(CCCCCc4ccccc4)CC4C(C2)N(CC2CCC2)CCC341 (stereo partly specified),0.3 µmol/kg
17,COc1ccc2c3c1OC1[C@H]4OC[C@@]4(CCc4ccccc4)CC4C(C2)N(CC2CCC2)CCC341 (stereo partly specified),> 16 µmol/kg
18,COc1ccc2c3c1OC1[C@H](O)[C@](CO)(CCCCc4ccccc4)CC4C(C2)N(CC2CC2)CCC341 (stereo partly specified),0.22 µmol/kg
19,COc1ccc2c3c1O[C@H]1[C@H]4OC[C@@]4(C(O)c4ccccc4)CC4[C@@H](C2)N(C)CC[C@@]341 (stereo partly specified),6.8 µmol/kg
20,OC[C@@]1(CCCCCc2ccccc2)CC2C3Cc4ccc(O)c5c4C2(CCN3CC2CCC2)C(O5)[C@@H]1O (stereo partly specified),> 18 µmol/kg
21,COc1ccc2c3c1O[C@H]1C(=O)CC[C@H]4[C@@H](C2)N(C)CC[C@]314 [HYDROCODONE],2.4 µmol/kg
